Screens (PubChem)
Only some compounds are listed: those with a hit (about 6.4% of all), similar ones and a draw of the others.
CHOP inhibitor: CHOP inhibition in unfolded protein response; CHO-K1 CHOP-promoter luciferase, tunicamycin-induced, 15-18 h; inhibition, % at 10 µM; hit rate 3.8% among 220,000;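 active = compounds that reduced the stress-induced luciferase reporter signal by more than about 70% of percent inhibition, limit read from the data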;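 note: 0% = tunicamycin plus vehicle and 100% = wells without tunicamycin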
WT yeast gro inh: growth inhibition of WT yeast, mitochondrial fusion screen | mitochondrial fusion phenotypic screen, WT strain | inhibition, % at 10 µM | hit rate 2.1% among 190,000 | AID 1362; in the data active = inhibition above about 58%; tested in S. cerevisiae
NR3A LBD binder: modulators (binders) of human NR3A ligand-binding domain. NR3A LBD differential scanning fluorimetry, Tm shift; 0% = protein alone, 100% = glycine-bound protein. Tm shift relative to glycine control, % at 25 µM. hit rate 2.5% among 340,000;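 active = melting temperature shift of at least 10% of the positive control shift, at one fixed dose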
EBV gp42 inh: inhibitors of Epstein-Barr virus glycoprotein 42; inhibition, % (tested at 21.74 µM); hit rate 0.42% among 220,000; Q1HVG2; Fluorescence polarization binding assay, mP read-out; AID 1085; in the data active = inhibition above about 50%
Target sequence (Q1HVG2 whole entry, looked up): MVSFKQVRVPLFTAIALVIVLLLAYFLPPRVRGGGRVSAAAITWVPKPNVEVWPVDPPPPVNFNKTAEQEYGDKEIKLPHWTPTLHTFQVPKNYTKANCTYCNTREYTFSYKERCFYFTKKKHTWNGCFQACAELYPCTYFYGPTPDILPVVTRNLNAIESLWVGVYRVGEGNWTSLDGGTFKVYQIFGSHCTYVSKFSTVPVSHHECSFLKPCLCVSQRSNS
Tb MetRS inh: Trypanosoma brucei MetRS inhibition. AID 624268. inhibition, % at 11.9 µM. hit rate 0.4% among 360,000. purified T. brucei MetRS, ATP depletion, Kinase-Glo luminescence;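 active = inhibition above a per-plate cutoff of the control wells' mean inhibition plus 3 SD, cut at about 5.5% in these data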;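 note: 0% = DMSO wells median and 100% = median of wells with control inhibitor compound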
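Material – parasite MetRS enzyme · Medium – HEPES-MgCl2-KCl buffer plus DTT, spermine, BSA, pyrophosphatase · Reagent – ATP, methionine and E. coli bulk tRNA substrates · Times – 15 min enzyme-compound preincubation, 2 h reaction, 10 min detection, 25 °C · Measured by – luminescence of leftover ATP · Evaluation – percent inhibition relative to median high and low control wells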
MPTP inh: inhibitors of mitochondrial permeability transition pore; isolated mouse mitochondria, Ca2+ swelling absorbance, 30 min; inhibition, % at 10 µM; hit rate 1.4% among 360,000; AID 602449;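 active = inhibition of 50% or more, scaled per plate between neutral and stimulator controls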;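 note: 0% = DMSO wells given calcium and 100% = 1 mM EGTA wells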
MPTP counter: mitochondrial membrane potential, counter-screen | shares compounds with MPTP inh | isolated mitochondria, Rhodamine 123 fluorescence | inhibition, % at 10 µM | hit rate 78% among 5,000 | AID 624504; in the data active = inhibition above about 22%;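 note: 0% = DMSO vehicle and 100% = positive control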
Tb MetRS conf: Trypanosoma brucei MetRS inhibition confirmed; shares compounds with Tb MetRS inh; T. brucei MetRS enzyme, luminescence (ATP depletion); inhibition, % at 11.9 µM; hit rate 93% among 1,400; AID 624412; in the data active = inhibition above about 7%
Jurkat cytotox: Jurkat T cell cytotoxicity for MetRS hits; inhibition, % at 8.3 µM; Jurkat cells viability, ATP luminescence; hit rate 12% among 1,400; shares compounds with Tb MetRS inh; in the data active = inhibition above about 15%;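 note: 0% = vehicle and 100% = reference inhibitor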
TbMetRS FP orth: inhibits T. brucei methionyl tRNA synthetase in orthogonal FP test; shares compounds with Tb MetRS inh; purified T. brucei MetRS, fluorescence polarization; inhibition, % at 11.9 µM; hit rate 44% among 1,400; in the data active = inhibition above about 17%;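 note: 0% = vehicle wells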
Starred values were filed as active, the others as inactive; . = no result shown.

SMILES	CHOP inhibitor	WT yeast gro inh	NR3A LBD binder	EBV gp42 inh	Tb MetRS inh	MPTP inh	MPTP counter	Tb MetRS conf	Jurkat cytotox	TbMetRS FP orth
Cc1nn(C)c(C(=O)NC(=S)Nc2ccccc2O)c1Cl	.	.	-9.0	.	-0.5	1.1	.	.	.	.
Cc1ccc(S(=O)(=O)N2CCOCC2)c2nsnc12	-17.6	-4.1	-0.4	-12.7	-0.7	-0.7	.	.	.	.
CC(=O)n1cc([C@H]2C=C(C(N)=O)O[C@@H](OCc3ccc(CO)cc3)C2)c2ccccc21	.	.	1.3	.	-0.1	-0.6	.	.	.	.
Cc1cc(N2CCCC2=O)cc(C)c1S(=O)(=O)NCCOc1ccc(C(C)(C)C)cc1	78.0*	51.2	-11.5	-3.8	-0.8	104.6*	98.6*	.	.	.
Cc1ccc(-c2cc(N)n[nH]2)cc1	7.7	13.3	1.3	-3.0	-0.9	0.1	.	.	.	.
COC(=O)/C=C1\SC(=Nc2ccc(Cl)c(Cl)c2)NC1=O	17.8	11.1	-4.7	-11.2	0.0	95.0*	51.9*	.	.	.
COc1ccccc1NS(=O)(=O)c1cccc(NS(=O)(=O)c2cc(C(=O)O)ccc2Cl)c1	.	.	.	.	-0.2	-1.8	.	.	.	.
CCOC(=O)c1ccc(NC(=O)Nc2ccc3c(c2)OCCO3)cc1	-2.1	16.7	14.2*	-22.7	-0.2	74.4*	78.1*	.	.	.
Cc1ccccc1OCCSCc1nc2ccccc2[nH]1	27.4	74.6*	1.8	-6.6	6.2*	78.9*	67.2*	16.8*	6.4	5.6
S=C(c1ccc(-c2cccc(Cl)c2)o1)N1CCOCC1	69.5	5.5	-0.9	-5.1	-0.2	3.5	.	.	.	.
Cc1ccc2nc3c(cc(C(=O)NC4CCCC4)c(=N)n3CCCn3ccnc3)c(=O)n2c1	-5.4	-15.2	.	-6.0	.	.	.	.	.	.
Cn1c(-c2ccccc2)cnc1SCC(=O)N1CCCc2ccccc21	19.3	11.1	-4.6	-3.2	0.7	2.3	.	.	.	.
O=C(CN1c2ccccc2Sc2ccccc21)N/N=C/c1ccccc1	-3.4	.	4.7	-12.0	-0.3	-2.5	.	.	.	.
COc1ccc(/C=C2/SC(=S)NC2=O)cc1OCc1ccccc1	.	.	1.6	.	-0.8	24.2	.	.	.	.
CCCCn1c(NC(=O)c2ccccc2)c(C#N)c2nc3ccccc3nc21	-9.9	10.6	8.3	1.6	10.6*	86.6*	79.5*	15.3*	4.4	7.0
Cc1ccc(S(=O)(=O)N2CCCCC2)cc1NC(=O)Nc1ccc(Cl)cc1Cl	33.0	5.1	13.6*	-4.0	-0.5	85.2*	28.5*	.	.	.
NC(=O)c1cccc(-c2csc(C(O)c3cccc(Cl)c3)n2)c1 (stereo not drawn)	.	.	.	.	0.4	1.0	.	.	.	.
O=C(Nc1ccc(Cl)c(Cl)c1)Nc1cc(S(=O)(=O)N2CCOCC2)ccc1N1CCCC1	30.9	3.1	11.2*	-12.1	8.0*	93.5*	68.0*	15.8*	6.8	4.9
Cc1ccc(NC(=O)C(C)c2cccc(C(=O)c3ccccc3)c2)cc1O (stereo not drawn)	65.1	7.7	-1.7	-8.9	84.5*	96.3*	84.2*	99.1*	32.9*	78.3*
C=CCSc1nc(N(CC)CC)c2sccc2n1	64.0	2.1	7.9	3.4	-0.3	2.1	.	.	.	.
Cc1c(C(=O)N/N=C/c2ccc(N(C)C)cc2)[nH]c2ccc(Cl)cc12	-23.4	-5.3	26.6*	-11.7	0.3	80.2*	74.3*	.	.	.
CCOP(=O)(OCC)C(NC(=O)Nc1ccc(C)c(Cl)c1)c1ccccc1 (stereo not drawn)	23.7	-8.4	23.8*	8.7	0.1	84.4*	84.3*	.	.	.
